The results in this text go back to ChEMBL document CHEMBL3774321, “Systematic diversification of benzylidene heterocycles yields novel inhibitor scaffolds selective for Dyrk1A, Clk1 and CK2” (Eur J Med Chem, 2016).

Activity calls are given as the source filed them. The rule behind the calls is not given here.

The target in data set [1] is Mitogen-activated protein kinase kinase kinase 9 (Homo sapiens) (UniProt P80192). Description: Inhibition of recombinant human GST-tagged MAP3K9 expressed in baculovirus expression system at 5 uM by lantha screen kinase binding assay relative to control. The gist of the method: (§1)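 Binding-displacement format: the compound competes with an Alexa Fluor-conjugated tracer for binding to the kinase ATP site, rather than a peptide phosphorylation read-out.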
Sequence of Mitogen-activated protein kinase kinase kinase 9 (Homo sapiens) (P80192 whole entry, looked up): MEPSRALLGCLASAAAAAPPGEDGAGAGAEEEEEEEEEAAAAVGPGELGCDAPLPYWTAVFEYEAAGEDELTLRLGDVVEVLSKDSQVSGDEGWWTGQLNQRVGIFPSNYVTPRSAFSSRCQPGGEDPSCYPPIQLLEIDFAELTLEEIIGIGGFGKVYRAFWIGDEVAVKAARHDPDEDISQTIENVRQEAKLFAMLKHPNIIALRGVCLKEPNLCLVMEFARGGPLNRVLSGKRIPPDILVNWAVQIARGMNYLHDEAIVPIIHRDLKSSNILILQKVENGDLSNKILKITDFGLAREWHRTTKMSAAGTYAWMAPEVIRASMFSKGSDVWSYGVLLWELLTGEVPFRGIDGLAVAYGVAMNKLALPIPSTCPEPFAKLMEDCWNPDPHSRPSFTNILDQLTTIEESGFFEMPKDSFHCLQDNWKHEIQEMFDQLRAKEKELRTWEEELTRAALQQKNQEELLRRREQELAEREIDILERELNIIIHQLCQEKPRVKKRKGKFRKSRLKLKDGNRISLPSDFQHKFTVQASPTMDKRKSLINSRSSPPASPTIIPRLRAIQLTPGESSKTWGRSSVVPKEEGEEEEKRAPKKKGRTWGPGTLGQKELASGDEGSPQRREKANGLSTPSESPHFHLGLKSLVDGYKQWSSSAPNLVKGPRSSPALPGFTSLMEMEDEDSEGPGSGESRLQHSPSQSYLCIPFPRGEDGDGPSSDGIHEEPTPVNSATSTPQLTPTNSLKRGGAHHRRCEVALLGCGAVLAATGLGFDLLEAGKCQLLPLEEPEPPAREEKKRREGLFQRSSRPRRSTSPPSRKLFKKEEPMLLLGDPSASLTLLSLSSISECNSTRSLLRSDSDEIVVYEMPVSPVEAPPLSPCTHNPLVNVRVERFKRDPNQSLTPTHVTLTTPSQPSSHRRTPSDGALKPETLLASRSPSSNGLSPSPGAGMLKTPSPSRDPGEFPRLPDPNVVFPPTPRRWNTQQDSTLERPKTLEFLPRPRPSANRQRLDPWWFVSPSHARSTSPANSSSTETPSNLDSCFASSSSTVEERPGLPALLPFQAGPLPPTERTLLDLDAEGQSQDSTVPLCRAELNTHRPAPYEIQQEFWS

In data set [2] the target is Tyrosine-protein kinase ABL1 (Homo sapiens) (UniProt P00519). Description: Inhibition of recombinant human His-tagged ABL1 expressed in baculovirus expression system at 5 uM by lantha screen kinase binding assay relative to control. The essentials: as §1
Sequence of Tyrosine-protein kinase ABL1 (Homo sapiens) (P00519 whole entry, canonical isoform): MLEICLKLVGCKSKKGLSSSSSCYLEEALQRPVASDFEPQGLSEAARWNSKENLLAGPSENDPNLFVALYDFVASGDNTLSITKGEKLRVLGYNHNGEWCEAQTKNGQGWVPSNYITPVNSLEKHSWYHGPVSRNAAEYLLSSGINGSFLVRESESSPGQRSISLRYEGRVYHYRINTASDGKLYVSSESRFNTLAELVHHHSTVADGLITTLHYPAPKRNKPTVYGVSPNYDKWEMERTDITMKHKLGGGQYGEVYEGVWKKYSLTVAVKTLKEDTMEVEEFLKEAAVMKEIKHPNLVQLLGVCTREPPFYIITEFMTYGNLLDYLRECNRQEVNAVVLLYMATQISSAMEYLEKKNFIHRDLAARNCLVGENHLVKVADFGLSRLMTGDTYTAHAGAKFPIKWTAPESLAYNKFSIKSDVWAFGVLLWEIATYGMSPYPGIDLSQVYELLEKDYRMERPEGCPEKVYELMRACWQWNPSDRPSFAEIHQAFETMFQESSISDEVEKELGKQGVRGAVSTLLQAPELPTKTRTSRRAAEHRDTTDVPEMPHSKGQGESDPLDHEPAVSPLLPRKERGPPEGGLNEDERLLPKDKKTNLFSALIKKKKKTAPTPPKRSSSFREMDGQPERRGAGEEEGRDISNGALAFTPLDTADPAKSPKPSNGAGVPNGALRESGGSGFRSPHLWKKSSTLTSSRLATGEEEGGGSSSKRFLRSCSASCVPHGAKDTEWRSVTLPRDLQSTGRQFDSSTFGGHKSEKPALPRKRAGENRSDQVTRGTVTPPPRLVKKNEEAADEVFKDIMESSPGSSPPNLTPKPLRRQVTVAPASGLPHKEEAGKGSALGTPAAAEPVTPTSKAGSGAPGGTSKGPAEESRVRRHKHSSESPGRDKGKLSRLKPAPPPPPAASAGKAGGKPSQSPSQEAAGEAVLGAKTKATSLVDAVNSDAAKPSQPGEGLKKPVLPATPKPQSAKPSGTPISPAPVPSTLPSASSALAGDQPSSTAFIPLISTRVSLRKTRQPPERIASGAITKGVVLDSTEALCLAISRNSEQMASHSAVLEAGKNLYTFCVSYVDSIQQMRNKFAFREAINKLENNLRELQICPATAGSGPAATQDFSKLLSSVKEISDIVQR
Data set [3] addresses Casein kinase I isoform epsilon (Homo sapiens) (UniProt P49674). As to the kind of experiment: Inhibition of full length recombinant human His-tagged CSNK1E expressed in baculovirus expression system at 5 uM by lantha screen kinase binding assay relative to control.
Data set [4] concerns the target Mitogen-activated protein kinase 14 (Homo sapiens) (UniProt Q16539). As to the kind of experiment: Inhibition of full length recombinant human GST-tagged MAPK14 expressed in Escherichia coli at 5 uM by lantha screen kinase binding assay relative to control.
Data set [5] has as its target Serine/threonine-protein kinase D2 (Homo sapiens) (UniProt Q9BZL6). Description: Inhibition of full length recombinant human GST-tagged PRKD2 expressed in baculovirus expression system at 5 uM by lantha screen kinase binding assay relative to control.
Data set [6] has as its target Epidermal growth factor receptor (Homo sapiens, UniProt P00533). Description: Inhibition of recombinant human GST-tagged EGFR expressed in baculovirus expression system at 5 uM by lantha screen kinase binding assay relative to control. The gist of the method: as §1
Data set [7] has as its target T1, Dual specificity protein kinase CLK3 (Homo sapiens, UniProt P49761). Description: Inhibition of recombinant human GST-tagged CLK3 expressed in baculovirus expression system at 5 uM by lantha screen kinase binding assay relative to control. The gist of the method:
as §1

For data set [8], the target named is Myosin light chain kinase, smooth muscle (Homo sapiens) (UniProt Q15746). As to the kind of experiment: Inhibition of recombinant human GST-tagged MYLK expressed in baculovirus expression system at 5 uM by lantha screen kinase binding assay relative to control. The gist of the method: as §1
Sequence of Myosin light chain kinase, smooth muscle (Homo sapiens) (Q15746 whole entry): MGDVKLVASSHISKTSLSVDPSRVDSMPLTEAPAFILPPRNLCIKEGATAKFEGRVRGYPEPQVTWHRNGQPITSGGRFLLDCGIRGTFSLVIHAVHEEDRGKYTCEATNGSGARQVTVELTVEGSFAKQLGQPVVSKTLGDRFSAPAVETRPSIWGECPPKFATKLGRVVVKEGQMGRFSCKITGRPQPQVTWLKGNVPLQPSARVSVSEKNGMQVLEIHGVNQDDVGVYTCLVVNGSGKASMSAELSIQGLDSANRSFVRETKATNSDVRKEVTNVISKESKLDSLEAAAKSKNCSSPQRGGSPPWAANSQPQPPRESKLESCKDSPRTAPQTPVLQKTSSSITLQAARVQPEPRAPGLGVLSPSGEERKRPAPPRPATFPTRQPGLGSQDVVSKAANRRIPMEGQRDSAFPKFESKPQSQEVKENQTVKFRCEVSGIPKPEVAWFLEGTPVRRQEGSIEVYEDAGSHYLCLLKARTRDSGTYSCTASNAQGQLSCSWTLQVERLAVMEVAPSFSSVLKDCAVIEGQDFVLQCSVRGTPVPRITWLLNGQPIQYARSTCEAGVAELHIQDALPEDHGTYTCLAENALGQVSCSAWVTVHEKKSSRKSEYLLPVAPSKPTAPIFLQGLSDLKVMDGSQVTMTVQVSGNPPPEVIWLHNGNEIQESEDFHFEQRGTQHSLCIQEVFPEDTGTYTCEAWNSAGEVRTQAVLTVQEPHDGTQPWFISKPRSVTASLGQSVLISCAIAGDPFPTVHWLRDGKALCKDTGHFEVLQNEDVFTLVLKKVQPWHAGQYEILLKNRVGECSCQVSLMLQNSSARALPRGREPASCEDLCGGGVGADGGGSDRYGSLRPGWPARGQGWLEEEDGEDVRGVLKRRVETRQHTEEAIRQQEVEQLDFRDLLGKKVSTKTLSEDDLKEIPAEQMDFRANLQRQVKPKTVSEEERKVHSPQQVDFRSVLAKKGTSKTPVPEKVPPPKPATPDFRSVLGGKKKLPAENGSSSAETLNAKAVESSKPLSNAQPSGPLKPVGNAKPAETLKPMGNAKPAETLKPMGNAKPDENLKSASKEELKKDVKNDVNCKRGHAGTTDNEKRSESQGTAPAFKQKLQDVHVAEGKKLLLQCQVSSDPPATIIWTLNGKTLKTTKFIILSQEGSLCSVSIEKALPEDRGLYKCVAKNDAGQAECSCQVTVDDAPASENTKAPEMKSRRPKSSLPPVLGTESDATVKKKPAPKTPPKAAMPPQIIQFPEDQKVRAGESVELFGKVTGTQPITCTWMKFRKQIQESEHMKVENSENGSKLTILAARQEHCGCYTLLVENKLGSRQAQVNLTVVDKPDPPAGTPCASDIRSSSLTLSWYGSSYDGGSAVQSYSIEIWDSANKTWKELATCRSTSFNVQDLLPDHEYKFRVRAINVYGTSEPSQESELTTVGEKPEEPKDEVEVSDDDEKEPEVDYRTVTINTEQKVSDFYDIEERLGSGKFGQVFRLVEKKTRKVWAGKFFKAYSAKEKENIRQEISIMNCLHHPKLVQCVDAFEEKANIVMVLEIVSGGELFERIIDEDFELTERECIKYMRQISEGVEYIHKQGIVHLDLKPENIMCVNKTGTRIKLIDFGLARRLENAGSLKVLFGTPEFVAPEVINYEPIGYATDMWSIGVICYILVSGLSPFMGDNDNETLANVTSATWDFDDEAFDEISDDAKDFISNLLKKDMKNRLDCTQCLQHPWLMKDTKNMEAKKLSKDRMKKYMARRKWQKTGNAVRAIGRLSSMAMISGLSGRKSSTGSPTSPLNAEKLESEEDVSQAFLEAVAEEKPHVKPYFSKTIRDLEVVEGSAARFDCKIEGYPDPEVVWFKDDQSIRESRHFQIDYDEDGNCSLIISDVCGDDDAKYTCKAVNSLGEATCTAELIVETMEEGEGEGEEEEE
Data set [9] deals with Serine/threonine-protein kinase pim-2 (Homo sapiens) (UniProt Q9P1W9). As to the kind of experiment: Inhibition of full length recombinant human GST-tagged PIM2 expressed in baculovirus expression system at 5 uM by lantha screen kinase binding assay relative to control.
The target of data set [10] is Dual specificity tyrosine-phosphorylation-regulated kinase 3 (Homo sapiens) (UniProt O43781). Description: Inhibition of full length recombinant human GST-tagged DYRK3 expressed in baculovirus expression system at 5 uM by lantha screen kinase binding assay relative to control.
Data set [11] has as its target Serine/threonine-protein kinase 26 (Homo sapiens) (UniProt Q9P289). Description: Inhibition of full length recombinant human GST-tagged MST4 expressed in baculovirus expression system at 5 uM by lantha screen kinase binding assay relative to control.
The next data set relates to HEK293. Description: Cytotoxicity against HEK293 cells up to 20 uM. The class given is cell-based. As to conditions: human.
Data set [12] has as its target Casein kinase I isoform epsilon (Homo sapiens) (UniProt P49674). Description: Inhibition of full length recombinant human His-tagged CSNK1E expressed in baculovirus expression system at 1 uM by lantha screen kinase binding assay relative to control.
For data set [13], the target named is T1, Dual specificity protein kinase CLK3. Description: Inhibition of recombinant human GST-tagged CLK3 expressed in baculovirus expression system at 1 uM by lantha screen kinase binding assay relative to control. The essentials: as §1
The target of data set [14] is Dual specificity protein kinase CLK2 (Homo sapiens) (UniProt P49760). Description: Inhibition of recombinant human GST-tagged CLK2 expressed in baculovirus expression system at 1 uM by lantha screen kinase binding assay relative to control. The gist of the method: as §1
Data set [15] concerns the target Calcium/calmodulin-dependent protein kinase type II subunit alpha (Homo sapiens) (UniProt Q9UQM7). As to the kind of experiment: Inhibition of full length recombinant human His-tagged CAMK2A expressed in baculovirus expression system at 1 uM by lantha screen kinase binding assay relative to control.
The target in data set [16] is Cyclin-dependent kinase 5/CDK5 activator 1 (Homo sapiens) (UniProt Q00535+Q15078). As to the kind of experiment: Inhibition of full length recombinant human GST-tagged, His-tagged CDK5/p25 expressed in baculovirus expression system at 1 uM by lantha screen kinase binding assay.
In data set [17] the target is MAP kinase-interacting serine/threonine-protein kinase 2 (Homo sapiens) (UniProt Q9HBH9). As to the kind of experiment: Inhibition of full length recombinant human N-terminal GST-tagged MKNK2 expressed in insect cells at 1 uM by lantha screen kinase binding assay relative to control. The essentials:
as §1

For data set [18], the target named is MAP kinase-interacting serine/threonine-protein kinase 1 (Homo sapiens) (UniProt Q9BUB5). As to the kind of experiment: Inhibition of full length recombinant human N-terminal GST-tagged MKNK1 expressed in insect cells at 1 uM by lantha screen kinase binding assay relative to control. The gist of the method: as §1
The target in data set [19] is Tyrosine-protein kinase ABL1 (Homo sapiens) (UniProt P00519). Description: Inhibition of recombinant human His-tagged ABL1 expressed in baculovirus expression system at 1 uM by lantha screen kinase binding assay relative to control. The essentials: as §1
In data set [20] the target is Serine/threonine-protein kinase D2 (Homo sapiens) (UniProt Q9BZL6). As to the kind of experiment: Inhibition of full length recombinant human GST-tagged PRKD2 expressed in baculovirus expression system at 1 uM by lantha screen kinase binding assay relative to control.
Data set [21] addresses Glycogen synthase kinase-3 beta (Homo sapiens) (UniProt P49841). As to the kind of experiment: Inhibition of full length recombinant human His-tagged GSK3beta expressed in baculovirus expression system at 1 uM by lantha screen kinase binding assay relative to control. The gist of the method: as §1
Data set [22] concerns the target Myosin light chain kinase, smooth muscle (Homo sapiens) (UniProt Q15746). As to the kind of experiment: Inhibition of recombinant human GST-tagged MYLK expressed in baculovirus expression system at 1 uM by lantha screen kinase binding assay relative to control. The gist of the method:
as §1

In data set [23] the target is Receptor-interacting serine/threonine-protein kinase 2 (Homo sapiens) (UniProt O43353). Description: Inhibition of recombinant human His-tagged RIPK2 expressed in baculovirus expression system at 1 uM by lantha screen kinase binding assay relative to control. The gist of the method: as §1
The target in data set [24] is Activin receptor type-1 (Homo sapiens) (UniProt Q04771). As to the kind of experiment: Inhibition of recombinant human GST-tagged ACVR1 expressed in baculovirus expression system at 1 uM by lantha screen kinase binding assay relative to control. The gist of the method:
as §1

In data set [25] the target is Casein kinase I isoform gamma-3 (Homo sapiens) (UniProt Q9Y6M4). Description: Inhibition of full length recombinant human GST-tagged CSNK1G3 expressed in baculovirus expression system at 1 uM by lantha screen kinase binding assay relative to control.
Data set [26] concerns the target Mitogen-activated protein kinase kinase kinase 9 (Homo sapiens) (UniProt P80192). As to the kind of experiment: Inhibition of recombinant human GST-tagged MAP3K9 expressed in baculovirus expression system at 1 uM by lantha screen kinase binding assay relative to control. The essentials:
as §1

For data set [27], the target named is Serine/threonine-protein kinase 17A (Homo sapiens, UniProt Q9UEE5). As to the kind of experiment: Inhibition of STK17A (unknown origin).
In data set [28] the target is Serine/threonine-protein kinase pim-1 (Homo sapiens, UniProt P11309). Description: Inhibition of PIM1 (unknown origin) at 5 uM relative to control.
In data set [29] the target is Serine/threonine-protein kinase 17A (Homo sapiens) (UniProt Q9UEE5). Description: Inhibition of STK17A (unknown origin) at 5 uM relative to control.

Sequence of Casein kinase I isoform epsilon (Homo sapiens) (P49674 whole entry, looked up, canonical isoform): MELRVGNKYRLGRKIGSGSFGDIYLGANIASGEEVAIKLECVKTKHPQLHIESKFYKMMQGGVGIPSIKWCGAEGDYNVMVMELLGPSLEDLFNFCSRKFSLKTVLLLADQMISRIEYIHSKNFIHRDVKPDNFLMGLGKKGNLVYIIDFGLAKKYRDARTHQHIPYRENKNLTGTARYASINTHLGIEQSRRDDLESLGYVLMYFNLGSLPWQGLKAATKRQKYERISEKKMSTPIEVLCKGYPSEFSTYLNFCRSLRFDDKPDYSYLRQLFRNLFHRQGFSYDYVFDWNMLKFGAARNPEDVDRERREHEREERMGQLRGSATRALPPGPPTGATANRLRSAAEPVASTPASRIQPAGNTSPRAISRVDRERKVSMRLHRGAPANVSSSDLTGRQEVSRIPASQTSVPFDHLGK
T1 sequence (P49761 whole entry, looked up): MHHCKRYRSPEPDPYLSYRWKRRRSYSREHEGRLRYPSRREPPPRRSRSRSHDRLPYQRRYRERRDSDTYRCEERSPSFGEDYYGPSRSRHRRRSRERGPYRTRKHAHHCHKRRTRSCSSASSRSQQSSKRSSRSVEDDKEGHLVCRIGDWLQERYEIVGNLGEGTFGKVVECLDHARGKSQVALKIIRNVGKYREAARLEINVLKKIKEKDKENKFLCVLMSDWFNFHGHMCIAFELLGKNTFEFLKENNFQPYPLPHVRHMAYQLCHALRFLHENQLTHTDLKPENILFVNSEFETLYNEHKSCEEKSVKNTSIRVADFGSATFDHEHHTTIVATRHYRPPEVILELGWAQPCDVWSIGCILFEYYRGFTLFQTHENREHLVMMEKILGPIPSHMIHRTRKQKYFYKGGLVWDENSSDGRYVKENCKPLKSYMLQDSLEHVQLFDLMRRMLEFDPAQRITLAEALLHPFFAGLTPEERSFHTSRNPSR

The inhibition is the change of the read-out against control, counted positive when it falls. With `O=C1NC(=S)S/C1=C\c1ccc2ncsc2c1`, the inhibition entry in data set [1], in [3], in [4], in [5], in data set [6] and in data set [8] was “inactive” in each case. Moreover, the inhibition result in data set [9] and in [11] was “inactive” in each case. For the same molecule, the inhibition was determined as 6% in data set [2], 44% in [7] and 7% in [10].
In the case of `O=C1OCC/C1=C\c1ccc2ncsc2c1`, in the data set on HEK293, the Activity result was “Non-toxic”.
Broadly, the IC50 is the point on the concentration scale where inhibition reaches its midpoint. High values mean lower potency, low ones higher potency. For `O=C1NC(=S)S/C1=C\c1ccc2ncccc2c1`, the inhibition in [12] came to 1%; in data set [13] it was 95%; in [14] it was 80%; in [15] it was 7%; in [17], 34%; in data set [18], 44%. Also, the inhibition amounted to 14% in data set [19]; 19% in data set [20]; 10% in data set [21]; 48% in data set [22]; 83% in data set [23]; 37% in [24]. Moreover, the inhibition was found to be 17% in data set [25] and 2% in [26]. Also, in data set [16], the inhibition entry was “inactive”. The IC50 in [27] was 0.0128 µM.
For the molecule `CC1C/C(=C\c2ccc3c(c2)CCO3)C(=O)O1` (stereo not given), the inhibition in [28] turned out to be 19%; in data set [29] it was 28%.
